Measurements from ChEMBL document CHEMBL3352714, “Synthesis, in Vitro Covalent Binding Evaluation, and Metabolism of (14)C-Labeled Inhibitors of 11β-HSD1” (ACS Med Chem Lett, 2014).

Legend:
Liver microsome [1] = assay: Oxidative metabolism in human liver microsomes assessed as protein covalent binding measured per mg protein at 10 uM after 1 hr in presence of NADPH
Liver microsome [2] = assay: Oxidative metabolism in human liver microsomes assessed as protein covalent binding measured per mg protein at 10 uM after 1 hr in presence of NADPH
[3] = Drug metabolism in human hepatocytes assessed as total turnover after 2 hrs by LC-MS/MS-radiometric analysis; type: ADME, cell-based, Hepatocyte; conditions: read-out: Drug metabolism
In short: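 14C-labeled compound incubated with human hepatocytes. Parent and radiolabeled metabolites were analyzed by tandem LC–MS/MS with radiometric detection and expressed as % of administered dose.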

[4] = Half life in rat at 0.5 mg/kg, iv; type: ADME, organism-based; parameters: dose 0.5 mg/kg, route intravenous; conditions: in vivo
In short: (§1)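 Intravenous dose 0.5 mg/kg, formulated in 10% N,N-dimethylacetamide, 10% ethanol, 40% propylene glycol and 40% water. Values are averages of three animals per species.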

[5] = Cmax in cynomolgus monkey at 2 mg/kg, po; type: ADME, organism-based, Macaca fascicularis; parameters: dose 2 mg/kg, route oral; conditions: in vivo
In short: (§2)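 Oral dose 2.0 mg/kg. Rat and dog received a solution in 15% HPβCD in Ora-Plus. Cynomolgus monkey received a suspension in 1% Tween 80 and 1% methylcellulose (4000 cps) in deionized water. Values are averages of three animals; iv reference dose was 0.5 mg/kg.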

[6] = Cmax in dog at 2 mg/kg, po; type: ADME, organism-based, Canis lupus familiaris; parameters: dose 2 mg/kg, route oral; conditions: in vivo; in short: as §2
[7] = Oral bioavailability in rat at 2 mg/kg; type: ADME, organism-based; conditions: in vivo; in short: as §2
[8] = Half life in cynomolgus monkey at 0.5 mg/kg, iv; type: ADME, organism-based, Macaca fascicularis; parameters: dose 0.5 mg/kg, route intravenous; conditions: in vivo; in short: as §1
[9] = Clearance in rat at 0.5 mg/kg, iv; type: ADME, organism-based; parameters: dose 0.5 mg/kg, route intravenous; conditions: in vivo; in short: as §1
[10] = Oral bioavailability in cynomolgus monkey at 2 mg/kg; type: ADME, organism-based, Macaca fascicularis; conditions: in vivo; in short: as §2
[11] = Volume of distribution at steady state in dog at 0.5 mg/kg, iv; type: ADME, organism-based, Canis lupus familiaris; parameters: dose 0.5 mg/kg, route intravenous; conditions: in vivo, read-out: Vdss; in short: as §1
Cynomolgus monkey = conditions: Macaca fascicularis; at 10 mg/kg
[12] = Half life in dog at 0.5 mg/kg, iv; type: ADME, organism-based, Canis lupus familiaris; parameters: dose 0.5 mg/kg, route intravenous; conditions: in vivo; in short: as §1
[13] = Clearance in cynomolgus monkey at 0.5 mg/kg, iv; type: ADME, organism-based, Macaca fascicularis; parameters: dose 0.5 mg/kg, route intravenous; conditions: in vivo; in short: as §1
[14] = Clearance in dog at 0.5 mg/kg, iv; type: ADME, organism-based, Canis lupus familiaris; parameters: dose 0.5 mg/kg, route intravenous; conditions: in vivo; in short: as §1
[15] = Volume of distribution at steady state in cynomolgus monkey at 0.5 mg/kg, iv; type: ADME, organism-based, Macaca fascicularis; parameters: dose 0.5 mg/kg, route intravenous; conditions: in vivo, read-out: Vdss; in short: as §1
[16] = Oral bioavailability in dog at 2 mg/kg; type: ADME, organism-based, Canis lupus familiaris; conditions: in vivo; in short: as §2
[17] = Volume of distribution at steady state in rat at 0.5 mg/kg, iv; type: ADME, organism-based; parameters: dose 0.5 mg/kg, route intravenous; conditions: in vivo, read-out: Vdss; in short: as §1
[18] = Cmax in rat at 2 mg/kg, po; type: ADME, organism-based; parameters: dose 2 mg/kg, route oral; conditions: in vivo; in short: as §2

Work on `C[C@](O)(c1ccc(S(=O)(=O)c2ccc([14C]#N)cc2Cl)cc1)C(F)(F)F` yielded a PB (Liver microsome [1]) of 370 pmol, a PB (Liver microsome [2]) of 370 pmol and a metabolised at 2 h [3] of 9.8%.

Compound `C[C@](O)(c1ccc(C(=O)N(C2CC2)[C@H]2CC[C@](COC(N)=O)(c3ccc(F)cc3)CC2)cc1)C(F)(F)F` (mixture of isomers) has a half-life [4] of 43 h, a Cmax [5] of 211 ng/mL and a Cmax [6] of 1840 ng/mL. For the same compound, the bioavailability [7] was 72%, the half-life [8] was 27 h and the clearance [9] was 0.683 mL/min/kg. For the same compound, the bioavailability [10] was 38%, the Vd [11] was 1.2 L/kg and the inhibition (Cynomolgus monkey) was “Dose-dependent effect”. For the same compound, the half-life [12] was 78 h, the clearance [13] was 0.483 mL/min/kg and the clearance [14] was 0.2 mL/min/kg. For the same compound, the Vd [15] was 1 L/kg, the bioavailability [16] was 88% and the Vd [17] was 2.3 L/kg. For the same compound, the Cmax [18] was 1130 ng/mL.

`c1ccc2ccccc2c1` gave a PB (Liver microsome [1]) of 420 pmol.

Compound `C[C@@H]1CN(CC2(C(N)=O)CC2)[14CH2][14CH2]N1S(=O)(=O)c1ccc([C@](C)(O)C(F)(F)F)cc1` has a PB (Liver microsome [1]) of 70 pmol and a PB (Liver microsome [2]) of 70 pmol.

Work on `C[C@](O)(c1ccc(C(=O)N(C2CC2)[C@H]2CC[C@](CO[14C](N)=O)(c3ccc(F)cc3)CC2)cc1)C(F)(F)F` yielded a PB (Liver microsome [1]) of 15 pmol and a PB (Liver microsome [2]) of 15 pmol.
